# According to ChEMBL document CHEMBL5120974, “Antitubercular Activity of Novel 2-(Quinoline-4-yloxy)acetamides with Improved Drug-Like Properties” (ACS Med Chem Lett, 2022):
# Key:
# [1] = tested on: Mycobacterium tuberculosis; assay: Antitubercular activity against Mycobacterium tuberculosis H37Rv assessed as bacterial growth inhibition incubated for 7 days by resazurin assay; format: functional; conditions: 168 h, time 7 day
# HepG2 = assay: Cytotoxicity against human HepG2 cells assessed as reduction in cell viability incubated for 72 hrs by MTT assay; format: functional
# In short: (§1)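 HepG2 and Vero cells were exposed to compound for 72 h, with viability read by MTT (mitochondrial activity) and neutral red uptake (lysosomal integrity). CC₅₀ is the concentration reducing cell viability by 50%.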
# [2] = Cytotoxicity against African green monkey Vero cells assessed as reduction in cell viability incubated for 72 hrs by MTT assay; format: toxicity, cell-based; conditions: chlorocebus sabaeus; in short: as §1
# [3] = tested on: Mycobacterium tuberculosis; assay: Antitubercular activity against Mycobacterium tuberculosis H37Rv infected in mouse RAW 264.7 cells assessed as reduction on bacterial colony growth at 2.5 uM incubated for 2 to 3 weeks; format: functional; conditions: time 2-3 weeks
# In short: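 Mtb growth inside macrophages (in vitro infection model) was tested with compounds at 2.5 μM; the untreated control got 0.5% DMSO vehicle. Read-out was log₁₀ CFU/well, given as mean ± standard deviation and compared with the untreated group by Dunnett post-test (P < 0.05).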
# [4] = Selectivity index, ratio of CC50 for cytotoxicity against human HepG2 cells to MIC for antitubercular activity against Mycobacterium tuberculosis H37Rv; format: toxicity, cell-based
# In short: (§2)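 SI = CC₅₀/MIC, with the MIC taken against H37Rv. CC₅₀ is the concentration that cuts cell viability by 50%, from cells exposed for 72 h. Viability was read by both MTT (mitochondrial activity) and neutral red uptake (lysosomal integrity).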
# [5] = Selectivity index, ratio of CC50 for cytotoxicity against African green monkey Vero cells to MIC for antitubercular activity against Mycobacterium tuberculosis H37Rv; format: toxicity, cell-based; in short: as §2
# [6] = Metabolic stability in rat liver microsomes assessed as half life measured upto 30 min by HPLC-MS/MS analysis; format: ADME, Microsome
# [7] = Chemical stability of the compound in pH 1.2 HCL assessed as remaining product at 10 uM incubated for 24 hrs by HPLC-MS/MS analysis; format: physicochemical; conditions: HCl pH 1.2, pH 1.2, read-out: Stability
# In short: (§3)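 Compound incubated 24 h at 37 °C in 0.1 M HCl (pH 1.2), PBS (pH 7.4) or 0.1 M NH₄HCO₃ (pH 9.1). Result is reported as percentage of compound remaining after incubation.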
# [8] = Chemical stability of the compound in pH 7.4 PBS assessed as remaining product at 10 uM incubated for 24 hrs by HPLC-MS/MS analysis; format: physicochemical; conditions: PBS pH 7.4, pH 7.4, read-out: Stability; in short: as §3
# [9] = Chemical stability of the compound in pH 9.1 NH4HCO3 assessed as remaining product at 10 uM incubated for 24 hrs by HPLC-MS/MS analysis; format: physicochemical; conditions: NH4HCO3 pH 9.1, pH 9.1, read-out: Stability; in short: as §3
# [10] = Solubility of the compound in HCl at pH 1.2 incubated for 4 hrs by liquid chromatography; format: physicochemical; conditions: HCl pH 1.2, pH 1.2
# [11] = Solubility of the compound in PBS at pH 7.4 incubated for 4 hrs by liquid chromatography; format: physicochemical; conditions: PBS pH 7.4, pH 7.4
# [12] = Permeability of the compound at 10 uM measured after 5 hrs by PAMPA based HPLC-MS/MS analysis; format: ADME; conditions: read-out: permeability
# [13] = Metabolic stability in rat liver microsomes assessed as intrinsic clearance measured upto 30 min by HPLC-MS/MS analysis; format: ADME, Microsome; conditions: read-out: CLH
# [14] = Clearance in mouse plasma at 25 mg/kg,iv by HPLC analysis; format: ADME, organism-based
# In short: (§4)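 Mouse pharmacokinetics after a single intravenous dose of 25 mg/kg (61.6 μmol/kg) or an oral dose of 121.6 mg/kg (300 μmol/kg). Plasma drug concentrations were quantified over time, including a 24 h sample after oral dosing. Oral bioavailability was estimated by comparing the two routes.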
# [15] = Inter-compartmental clearance in mouse plasma at 25 mg/kg,iv by HPLC analysis; format: ADME, organism-based; conditions: in vivo; in short: as §4
# [16] = Apparent oral clearance in mouse plasma at 121.6 mg/kg,po by HPLC analysis; format: ADME, organism-based; in short: as §4
# [17] = Apparent oral volume of distribution in mouse plasma at 121.6 mg/kg,po by HPLC analysis; format: ADME, organism-based; in short: as §4
# [18] = Absorption rate constant in mouse plasma at 121.6 mg/kg,po by HPLC analysis; format: ADME, organism-based; conditions: in vivo; in short: as §4
# [19] = Oral bioavailability in mouse plasma at 121.6 mg/kg by HPLC analysis; format: ADME, organism-based; in short: as §4
# [20] = Volume of distribution at steady state in mouse plasma at 25 mg/kg,iv by HPLC analysis; format: ADME, organism-based; conditions: read-out: Vdss; in short: as §4
# [21] = Volume of distribution at steady state in mouse plasma at 121.6 mg/kg,po by HPLC analysis; format: ADME, organism-based; conditions: in vivo; in short: as §4
# [22] = Clearance in mouse plasma at 121.6 mg/kg,po by HPLC analysis; format: ADME, organism-based; in short: as §4
# [23] = Cmax in mouse plasma at 121.6 mg/kg,po by HPLC analysis; format: ADME, organism-based; design: dose 121.6 mg/kg, route po; in short: as §4
# [24] = Plasma concentration in mouse plasma at 121.6 mg/kg,po measured after 24 hrs by HPLC analysis; format: ADME, organism-based; in short: as §4
# [25] = Terminal half life in mouse plasma at 25 mg/kg,iv by HPLC analysis; format: ADME, organism-based; conditions: read-out: beta t1/2; in short: as §4
# [26] = Terminal half life in mouse plasma at 121.6 mg/kg,po by HPLC analysis; format: ADME, organism-based; conditions: read-out: beta t1/2; in short: as §4
smiles,measurement,setting,value
Cc1cc(OCC(=O)Nc2ccc(N3CCCCC3)cc2)c2cc(Br)ccc2n1,MIC,[1],0.68 µM
COc1ccc2nc(C)cc(OCC(=O)Nc3ccc4ccccc4c3)c2c1,MIC,[1],0.05 µM
COc1ccc2nc(C)cc(OCC(=O)N[C@@H]3C[C@@H]4C[C@H]([C@H]3C)C4(C)C)c2c1,MIC,[1],26.1 µM
O=C(COc1cc(C(F)(F)F)nc2ccc(Cl)cc12)Nc1ccc(N2CCCCC2)cc1,MIC,[1],86.2 µM
COc1ccc2nc(C)cc(OCC(=O)NC3CCCC3)c2c1,MIC,[1],15.9 µM
Cc1cc(OCC(=O)Nc2ccc(N3CCCCC3)cc2)c2cc(Cl)ccc2n1,MIC,[1],0.75 µM
COc1ccc2nc(C)cc(OCC(=O)NC3C4CC5CC(C4)CC3C5)c2c1 (centres undefined),MIC,[1],6.6 µM
COc1ccc2nc(C)cc(OCC(=O)NCC3CCCCC3)c2c1,MIC,[1],7.3 µM
COc1ccc2nc(C)cc(OCC(=O)Nc3ccc(N4CCSCC4)cc3)c2c1,MIC,[1],0.37 µM
COc1ccc2nc(C(F)(F)F)cc(OCC(=O)Nc3ccc(N4CCCCC4)cc3)c2c1,MIC,[1],0.17 µM
CCc1cc(OCC(=O)Nc2ccc(N3CCCCC3)cc2)c2cc(Cl)ccc2n1,MIC,[1],0.37 µM
COc1ccc2nc(C)cc(OCC(=O)N[C@@H](C)C3CCCCC3)c2c1,MIC,[1],> 14 µM
O=C(COc1cc(C(F)(F)F)nc2ccc(Br)cc12)Nc1ccc(N2CCCCC2)cc1,MIC,[1],78.7 µM
COc1ccc2nc(C)cc(OCC(=O)N[C@H](C)C3CCCCC3)c2c1,MIC,[1],> 14 µM
COc1ccc2nc(C)cc(OCC(=O)Nc3ccc(N4CCOCC4)cc3)c2c1,MIC,[1],3.1 µM
COc1ccc2nc(C)cc(OCC(=O)NC3CCCCCC3)c2c1,MIC,[1],3.7 µM
CCc1cc(OCC(=O)Nc2ccc(N3CCCCC3)cc2)c2cc(OC)ccc2n1,MIC,[1],0.19 µM
same,CC50,HepG2,> 20 µM
same,CC50 at 72 h,[2],> 20 µM
same,Activity,[3],4.13 log10CFU
same,selectivity ratio,[4],> 105
same,selectivity ratio,[5],> 105
CCc1cc(OCC(=O)Nc2ccc(N3CCCCC3)cc2)c2cc(Br)ccc2n1,MIC,[1],0.34 µM
COc1ccc2nc(C)cc(OCC(=O)Nc3ccc(N4CCCCC4)cc3)c2c1,half-life,[6],2.93 h
same,MIC,[1],0.09 µM
same,CC50,HepG2,> 20 µM
same,CC50 at 72 h,[2],> 20 µM
same,Activity,[3],4.13 log10CFU
same,"remaining at 24 h, 10 µM",[7],58.3%
same,"remaining at 24 h, 10 µM",[8],100%
same,"remaining at 24 h, 10 µM",[9],62.1%
same,solubility at 4 h,[10],> 2500 µM
same,solubility at 4 h,[11],31.4 µM
same,"Papp at 5 h, 10 µM",[12],45 nm/s
same,CLint scaled,[13],0.45 L/h/kg
same,clearance,[14],0.088 L/h/kg
same,CL,[15],0.339 L/h/kg
same,CL/F,[16],0.226 L/h/kg
same,Vd/F,[17],0.46 L/kg
same,Ka,[18],3.01 h⁻¹
same,bioavailability,[19],51%
same,Vd,[20],0.304 L/kg
same,Vdss,[21],0.234 L/kg
same,CL/F,[22],0.115 L/h/kg
same,Cmax,[23],8.3 µg/mL
same,concentration at 24 h,[24],1.14 µg/mL
same,half-life,[25],2.27 h
same,half-life,[26],1.72 h
same,selectivity ratio,[4],> 222
same,selectivity ratio,[5],> 222
COc1ccc2nc(C)cc(OCC(=O)NC3CCCCC3)c2c1,MIC,[1],7.6 µM
CO[C@H]1/C=C/O[C@@]2(C)Oc3c(C)c(O)c4c(O)c(c(/C=N/N5CCN(C)CC5)c(O)c4c3C2=O)NC(=O)/C(C)=C\C=C\[C@H](C)[C@H](O)[C@@H](C)[C@@H](O)[C@@H](C)[C@H](OC(C)=O)[C@@H]1C [RIFAMPIN],MIC,[1],0.05 µM
COc1ccc2nc(C)cc(OCC(=O)NC3CCCCC3C)c2c1 (centres undefined),MIC,[1],14.6 µM
NNC(=O)c1ccncc1 [ISONIAZID],MIC,[1],2.3 µM
COc1ccc2nc(C)cc(OCC(=O)NC3CCC(C)CC3)c2c1 (centres undefined),MIC,[1],7.3 µM
CCCc1ccc(NC(=O)COc2cc(C)nc3ccc(OC)cc23)cc1,MIC,[1],0.05 µM
COc1ccc2nc(C)cc(OCC(=O)N[C@H]3C[C@H]4C[C@@H]([C@@H]3C)C4(C)C)c2c1,MIC,[1],3.3 µM
COc1ccc2nc(C)cc(OCC(=O)NC3CCC3)c2c1,MIC,[1],33.3 µM
COc1ccc2nc(C)cc(OCC(=O)Nc3ccccc3OC)c2c1,MIC,[1],0.44 µM
